Results published in publication PMC8116641 (Archives of Virology, 2021).
Entries after “also recorded” stand apart in the source; their conditions may differ. Like-named read-outs stand apart in the source and are kept apart here.

Legend:
[1] = system: influenza A virus A/Puerto Rico/8/34 (H1N1) (PR8 (H1N1)); test: microbe, parasite or virus in culture; assay type: cell-based; settings: for IC50: Influenza A virus, H1N1|PR8, MDCK, read-out: IC50 (50% virus-inhibiting concentration)
[2] = system: influenza A viruses (H1, H1pdm09, and H3 subtypes); test: microbe, parasite or virus in culture; assay type: cell-based; settings: read-out: IC50 value (depending on the virus)
[3] = target: receptor-binding activity of viral HA of influenza A virus PR8 (H1N1) (Influenza A virus, UniProt P03452); assay type: biochemical
Chain of receptor-binding activity of viral HA of influenza A virus PR8 (H1N1) (P03452 18-343 limits assumed): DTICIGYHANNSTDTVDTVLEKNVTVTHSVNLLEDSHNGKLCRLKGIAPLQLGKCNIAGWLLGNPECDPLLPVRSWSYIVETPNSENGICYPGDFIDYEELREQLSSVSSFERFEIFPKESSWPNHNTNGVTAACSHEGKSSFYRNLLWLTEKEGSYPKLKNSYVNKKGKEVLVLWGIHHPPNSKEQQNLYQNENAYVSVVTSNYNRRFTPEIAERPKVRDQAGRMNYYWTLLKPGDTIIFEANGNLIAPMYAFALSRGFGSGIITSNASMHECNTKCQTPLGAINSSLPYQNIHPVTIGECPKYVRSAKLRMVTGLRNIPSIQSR
Chain of receptor-binding activity of viral HA of influenza A virus PR8 (H1N1) (P03452 344-565 limits assumed): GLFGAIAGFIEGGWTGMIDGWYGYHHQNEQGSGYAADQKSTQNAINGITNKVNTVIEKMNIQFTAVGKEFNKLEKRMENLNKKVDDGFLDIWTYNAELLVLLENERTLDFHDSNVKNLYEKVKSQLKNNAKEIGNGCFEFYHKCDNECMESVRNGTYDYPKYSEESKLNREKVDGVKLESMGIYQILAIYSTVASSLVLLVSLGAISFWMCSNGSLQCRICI

[4] = system: influenza A virus PR8 (H1N1); assay type: cell-based
[5] = system: influenza A virus A/California/07/09 (H1N1)pdm09 (Cal (H1N1)pdm09); test: microbe, parasite or virus in culture; assay type: cell-based; settings: for IC50: read-out: IC50 (50% inhibitory concentration)
[6] = Cytotoxicity assay, microtetrazolium test; assay type: cell-based; settings: dog, MDCK cells
Summary of the method: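 MDCK cells were exposed for 48 h at 36°C in 5% CO2 to threefold serial dilutions of test compound in MEM, in triplicate. After two PBS washes, cells were incubated for 1 h with MTT ([…] in PBS). The formazan was dissolved in DMSO and OD was read at 535 nm. OD was plotted against concentration to calculate CC50.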

[7] = system: influenza A virus A/Aichi/2/68 (H3N2) (Aichi (H3N2)); test: microbe, parasite or virus in culture; assay type: cell-based; settings: for IC50: read-out: IC50 (50% inhibitory concentration)

Row | SMILES | SI (selectivity index, CC50/IC50) [1] | IC50 [1] [µM] | CC50 at 48 h [6] [µM] | also measured
1 | CC1(C)[C@H]2CC[C@]1(C)[C@H](OC(=O)C[N+](C)(C)C)C2.[I-] [10a, N,N,N-Trimethyl-2-oxo-2-((1S,2R,4S)-1,7,7-trimethylbicyclo[2.2.1]heptan-2-yloxy)ethanaminium iodide] | 546 | 2.4 ± 0.4 | 1310 ± 126 | IC50 [2]: 2.4 to 16.8 µM; Effect on hemagglutination titer of the virus [3]: did not change this value; Infectious activity of the virus when compound is added late [4]: not statistically different from the control values; Time of addition at which the compound is most effective [4]: most effective when added at the early stages of the viral life cycle; also recorded: most effective when added within 0–2 hours after infection; SI (selectivity index, CC50/IC50) [5]: 78; IC50 ([5]; Influenza A virus, H1N1, MDCK): 16.9 µM; IC50 [5]: 16.8 ± 3.1 µM; SI (selectivity index, CC50/IC50) [7]: 142; IC50 [7]: 9.2 ± 1.3 µM
2 | CC1(C)[C@H]2CC[C@]1(C)[C@H](OC(=O)CCC[N+](C)(C)C)C2 [10c, N,N,N-Trimethyl-4-oxo-4-((1S,2R,4S)-1,7,7-trimethylbicyclo[2.2.1]heptan-2-yloxy)butan-1-aminium iodide] | – | > 117 | 264 ± 15 | –
3 | CC[N+](C)(CC)CC(=O)O[C@H]1C[C@@H]2CC[C@@]1(C)C2(C)C.[I-] [11a, N,N-Diethyl-N-methyl-2-oxo-2-((1S,2S,4S)-1,7,7-trimethylbicyclo[2.2.1]heptan-2-yloxy)ethanaminium iodide] | 3 | 316 ± 40 | 850 ± 38 | –
4 | CC[N+](C)(CC)CCC(=O)O[C@H]1C[C@@H]2CC[C@@]1(C)C2(C)C [11b, N,N-Diethyl-N-methyl-3-oxo-3-((1S,2S,4S)-1,7,7-trimethylbicyclo[2.2.1]heptan-2-yloxy)propan-1-aminium iodide] | – | > 37 | 69 ± 6 | –
5 | NC12CC3CC(CC(C3)C1)C2 [Amantadine, reference compound] | 4 | 64.2 ± 4.7 | 284 ± 21 | –
6 | CC(N)C1C[C@@H]2CC[C@H]1C2 (stereo partly drawn) [Deitiforine, reference compound] | – | – | 1270 ± 81 | –
7 | NC(=O)c1ncn([C@@H]2O[C@H](CO)[C@@H](O)[C@H]2O)n1 [Ribavirin, reference compound] | >81 | 24.6 | > 2000 | SI (selectivity index, CC50/IC50) [5]: 61; IC50 ([5]; Influenza A virus, H1N1, MDCK): 35 ± 4.6 µM; SI (selectivity index, CC50/IC50) [7]: 52; IC50 ([7]; Influenza A virus, H3N2, MDCK): 41 ± 3.9 µM
8 | CC(N)C12CC3CC(CC(C3)C1)C2 (stereo not drawn) [Rimantadine, reference compound] | 5 | 67 ± 4.9 | 335 ± 27 | –
9 | CC1(C)[C@@H]2CC[C@@]1(C)/C(=N/CC[N+](C)(C)C)C2.[I-] [compound 6, N,N,N-Trimethyl-2-((E)-((1R,4R)-1,7,7-trimethylbicyclo[2.2.1]heptan-2-ylidene)amino)ethanaminium iodide] | > 18 | 115 ± 10 | > 2100 | –
10 | CC1(C)[C@@H]2CC[C@@]1(C)/C(=N/CCC[N+](C)(C)C)C2.[I-] [compound 7, N,N,N-Trimethyl-3-((E)-((1R,4R)-1,7,7-trimethylbicyclo[2.2.1]heptan-2-ylidene)amino)propan-1-aminium iodide] | > 14 | 144 ± 12 | > 1990 | –
